The list is not random: actives were taken first. Their share in the collection is about 3%.
CASP6 VEID inh – inhibitors of human caspase-6; AID 686996; actives 0.53% (n = 350,000); P55212; inhibition, % at 12.5 µM; purified caspase-6, Z-VEID-R110 cleavage fluorescence;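 active means mean inhibition across replicates at least about 35%, with every replicate also reaching that limit, limit read from the data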;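 further: 0% = median of neutral control wells and 100% = no fluorescence left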
Xi reactivation – reactivates the inactive X chromosome in mouse fibroblasts | XiGFP mouse fibroblasts, % GFP-positive cells imaging, 3 d; cells co-treated with 5-aza-dC sensitizer; scaled so ellipticine positive control = 100% | activation, % at 7.58 µM | actives 0.055% (n = 360,000) | AID 743238;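 active means mean normalized replicate activation at least 10% and every replicate at or above 10%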;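 further: 0% = median of on-plate neutral control wells and 100% = ellipticine 6 µM median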
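System: 68-5-11 XiGFP fibroblast line; Timing: 3 days compound exposure; Compound dosing: one concentration, pinned; Benchmarks: positive control ellipticine, 6 µM final; Buffer or medium: DMEM containing 5-aza-dC.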
NSD2 inh – inhibitors of human histone methyltransferase NSD2. NSD2 peptide methylation, AlphaScreen, 120 min. AID 743445. inhibition, % at 12.5 µM. O96028. actives 0.54% (n = 310,000); in the data active means inhibition above about 50%
Wnt act – activates Wnt/beta-catenin signaling in a reporter cell assay; activator, plate reader; activation, % at 9.35 µM; actives 1.2% (n = 300,000); AID 743398; in the data active means activation above about 30%, passing the limit was not always enough;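 further: 0% = neutral control wells and 100% = positive control wells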
MITF act – MITF TRPM1 promoter activation in melanoma cells; SK-MEL-5 TRPM1-promoter luciferase, 24 h; % of positive control, neutral wells = 0; activation, % at 12.5 µM; actives 0.75% (n = 300,000); AID 588334;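 active means mean activation of at least 80% with every replicate also reaching 80%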;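 further: 0% = neutral control wells and 100% = parthenolide positive control wells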
esBAF inh – blocks esBAF chromatin remodeling in mouse ES cells. AID 602393. reporter increase, % at 12.5 µM. actives 2% (n = 350,000). Bmi1-luciferase knock-in reporter, 24 h; 100% = twice the neutral-well signal; in the data active means activation above about 40%;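 further: 0% = median of the plate's neutral control wells and 100% = double that signal; a rise in the Bmi1 reporter signal indicates esBAF inhibition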
* marks the source's active call; other numbers are inactive results; ? = inconclusive; . = not tested or not shown; ! = not confirmed by another sample.

SMILES	CASP6 VEID inh	Xi reactivation	NSD2 inh	Wnt act	MITF act	esBAF inh
CC1=C([C@H](O)CCc2ccccc2)[C@H](CO)n2c(=O)n(-c3ccccc3)c(=O)n2C1	4	.	.	.	.	.
C[C@H](CO)N1C[C@H](C)[C@H](CN(C)S(=O)(=O)c2ccc(F)cc2)Oc2c(NC(=O)CCCCCC(=O)Nc3ccccc3N)cccc2C1=O	-3	0	.	.	.	.
C[C@@H]1CN([C@@H](C)CO)C(=O)CCCn2cc(nn2)CO[C@@H]1CN(C)C(=O)Nc1cccc(F)c1	.	0	.	.	.	5
CC(C)(C)c1csc(NC(=O)Cc2ccc(S(=O)(=O)N3CCOCC3)s2)n1	-1	0	-3	-4	-6	43*
O=C1Nc2ccc(Br)cc2C1=Nc1cccnc1	7	0	67*	1	.	.
COc1ccc(C(=O)NCCC2=CCCCC2)cc1OC	.	.	0	.	.	50*
CCS(=O)(=O)N1Cc2ccccc2CC1C(=O)N(C)CC(=O)Nc1cccc(F)c1 (stereo not drawn)	-113	0	-5	-1	6	47*
C[C@H](CO)N1C[C@H](C)[C@@H](CN(C)Cc2ccc(C(=O)O)cc2)Oc2ccc(NS(=O)(=O)c3ccc(Cl)cc3)cc2CC1=O	-1	0	.	.	.	2
C[C@H]1CN([C@@H](C)CO)C(=O)Cc2cc(NC(=O)Cn3cnnn3)ccc2O[C@H]1CN(C)CC1CCCCC1	0	0	.	.	.	-3
CCN(CC)CCNC(=O)c1ccc2c(c1NCCO)C(=O)c1ccccc1C2=O	36*	0	.	-20	.	.
Cc1cc(OCc2cc(C(=O)N(C)CC3CCOCC3)no2)cc(C)c1Cl	6	0	1	-4	47	50*
C[C@H]1CN([C@@H](C)CO)C(=O)c2cc(-c3cccc(C#N)c3)cnc2O[C@@H]1CN(C)Cc1ccccc1	-1	0	.	.	.	-3
CCNC(=S)Nc1cccc(S(=O)(=O)Nc2ccccc2OC)c1	-1	0	2	33*	7	-7
C[C@@H]1CN([C@@H](C)CO)C(=O)c2cccc(NC(=O)C3CCOCC3)c2O[C@@H]1CN(C)S(=O)(=O)c1ccccc1	3	0	.	.	.	-2
COc1cccc(C(=O)/C=C/Nc2cc(C)ccc2O)c1	.	.	0	.	64	63*
CCC(CC)c1nnc(NC(=O)c2ccc3c(c2)OCO3)s1	2	0	.	7	79	58*
Cc1ccc2oc(C(=O)Nc3cc(C)on3)c(C)c2c1	1	0	-2	43*	21	37
C[C@@H]1CCCCO[C@@H](CN(C)Cc2ccc(C(=O)Nc3ccccc3N)cc2)[C@@H](C)CN([C@H](C)CO)C(=O)c2cc(NC(=O)Cc3ccccc3)ccc2O1	-2	0	.	.	.	.
CCOc1cc(/C=C2/C(=N)N3N=C(C)SC3=NC2=O)ccc1OS(=O)(=O)c1ccc(C)cc1	12	0	3	-3	-14	-7
CC(C)CC#Cc1ccc([C@@H]2[C@@H](CO)N3C(=O)CN(C(=O)NC(C)C)C[C@H]23)cc1	.	1	.	.	.	.
Oc1c(Cl)cc(Cl)cc1CNc1ccc(Br)cn1	.	.	-5	4	43	.
CC(=O)Nc1cc(-c2ccc(N3CCN(C)CC3)cc2)cn2c(-c3ccccc3)cnc12	-41	0	22	38*	.	6
O=C(Nc1ccc(Cc2ccncc2)cc1)c1ccc(Br)o1	.	.	-4	2	28	19
O=C(NC(=S)NC1CCCCCC1)c1cncc(Br)c1	.	0	19	37*	95*	.
NC(=O)c1ccccc1NC(=O)/C=C/c1ccc(Cl)cc1	.	.	4	19	58	27
SMILES	CASP6 VEID inh	Xi reactivation	NSD2 inh	Wnt act	MITF act	esBAF inh
O=C1c2ccccc2C(=O)C1(CO)c1ccccc1	38*	0	3	15	19	28
COc1ccc2c(c1OC)C(=O)N(c1ccc(F)cc1)C2	-2	0	-1	38*	?	29
CCCNC(=O)N1CC2(CCN(S(=O)(=O)c3ccc(OC)cc3)CC2)c2c(n(C)c3cc(OC)ccc23)[C@@H]1CO	0	0	.	.	.	.
CCc1nc2oc3cc(OC)ccc3c(=O)c2c(=O)n1-c1ccccc1	.	.	-2	13	43	45*
C[C@@H]1CCCCO[C@@H](CN(C)C(=O)Nc2ccc(F)cc2)[C@H](C)CN([C@@H](C)CO)C(=O)c2cc(NC(=O)c3ccncc3)ccc2O1	-1	0	.	.	.	6
CNC(=O)c1c(NC(=O)c2nc3ccccc3s2)sc2c1CCC2	.	.	.	.	?	75*
COc1ccc(Nc2nc(C)c3ccccc3n2)cc1	.	.	-3	.	60	75*
Fc1ccccc1-c1nc(-c2ccc(-c3nn[nH]n3)cc2)no1	3	0	.	39*	47	34
COc1ccc(SCC(=O)c2cc(C)c(OC(=S)N(C)C)c(C)c2)cc1	.	.	-1	41*	29	4
C[C@H]1CN([C@@H](C)CO)C(=O)c2cccc(NS(=O)(=O)c3ccccc3)c2O[C@H]1CN(C)C(=O)Nc1ccc2c(c1)OCO2	-2	0	.	.	.	?
Nc1c(C(=O)Nc2ccc(F)cc2)sc(=S)n1-c1ccccc1F	0	0	-2	5	51	54*
Cc1cccc(NCc2nc3ccccc3n2Cc2ccccc2)c1	.	.	1	21	.	20
O=Cc1ccc(OCc2ccc3c(c2)OCO3)cc1	4	0	-4	16	.	3
C[C@@H]1CCCCO[C@H](CN(C)S(=O)(=O)c2ccccc2)[C@@H](C)CN([C@@H](C)CO)C(=O)c2cc(NC(=O)C3CCCCC3)ccc2O1	1	0	.	.	.	-3
C[C@@H]1CN([C@@H](C)CO)C(=O)c2cc(NC(=O)CCCCCC(=O)Nc3ccccc3N)ccc2O[C@@H]1CN(C)Cc1ccncc1	-1	-1	.	.	.	.
CC(=O)Nc1ccc2c3c(cccc13)C(=O)N(c1ccccc1)C2=O	-2	0	-2	2	6	.
O=C(CCCN1CCOCC1)c1ccc2c(c1)OCCO2	.	.	-3	.	35	50*
CCOC(=O)c1sc2nc(-c3ccccc3)ccc2c1N	.	0	-1	.	36	.
COc1ccc([C@H]2Cc3cc(O)cc(O)c3C(=O)O2)cc1O	8	0	.	41*	74	25
O[C@@H]1COC(Nc2ccc(N=Nc3ccccc3)cc2)C[C@@H]1O (stereo partly drawn)	-3	0	-6	46*	.	.
Cc1ccc(OCCn2c(=O)sc3ccccc32)cc1	.	.	-5	23	92*	76*
COc1ccc(S(=O)(=O)Nc2ccc3c(c2)CC(=O)N([C@@H](C)CO)C[C@@H](C)[C@H](CN(C)CC2CCCCC2)O3)cc1	-2	0	.	.	.	1
CC(=O)N(C)C[C@@H]1Oc2c(cccc2N(C)C)C(=O)N(C)C[C@@H]1C	.	0	.	.	.	.
CCC(C(=O)Nc1ccc2c(c1)OCCO2)n1nnc2ccccc2c1=O (stereo not drawn)	2	0	-2	15	88*	59*

Compound activity: PubChem, Broad Institute
